Measured values as given in ChEMBL document CHEMBL1806396, “Development of potent B-RafV600E inhibitors containing an arylsulfonamide headgroup” (Bioorg Med Chem Lett, 2011).

Key:
[1] = target: T1, Serine/threonine-protein kinase B-raf (Homo sapiens, UniProt P15056, V600E); assay: Inhibition of B-Raf V600E mutant in human SK-MEL-28 cells assessed as reduction of ERK phosphorylation after 1 hr; format: cell-based
Procedure, shortened: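 SKMEL28 cells (EMEM + 10% FBS) plated at 20,000 cells/well; 10-point dilution 20 µM to 0.001 µM, final DMSO 0.2%, 1 h. Fixed in 3.7% formaldehyde, permeabilized with 0.1% Triton X-100. Anti-ERK and anti-phospho-ERK primaries overnight at 4 °C, IR-dye secondaries 1 h, in-cell western on LiCor Odyssey. % inhibition of ERK phosphorylation vs control; IC50 by 4-parameter fit; means of 2–5 experiments.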

[2] = target: T1, Serine/threonine-protein kinase B-raf; assay: Inhibition of B-Raf V600E mutant
SK-MEL-28 = assay: Antiproliferative activity against human SK-MEL-28 cells expressing B-Raf V600E mutant after 3 days by CellTiter-Glo assay; format: functional, cell-based
Procedure, shortened: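 SKMEL28 melanoma cells grown in EMEM + 10% FBS, 1% pen-strep, 1% sodium pyruvate, 37 °C, humidified 5% CO2; plated 500 cells/well. 10-point dilution 20 µM down to 0.001 µM, final DMSO 0.2%, 3 days. Total ATP read by CellTiter-Glo as cell-number surrogate. % growth inhibition vs control wells; IC50 by 4-parameter fit; mean of two experiments.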

[3] = target: Tyrosine-protein kinase Lyn (Homo sapiens, UniProt P07948); assay: Inhibition of Lyn
Sequence of Tyrosine-protein kinase Lyn (P07948 whole entry): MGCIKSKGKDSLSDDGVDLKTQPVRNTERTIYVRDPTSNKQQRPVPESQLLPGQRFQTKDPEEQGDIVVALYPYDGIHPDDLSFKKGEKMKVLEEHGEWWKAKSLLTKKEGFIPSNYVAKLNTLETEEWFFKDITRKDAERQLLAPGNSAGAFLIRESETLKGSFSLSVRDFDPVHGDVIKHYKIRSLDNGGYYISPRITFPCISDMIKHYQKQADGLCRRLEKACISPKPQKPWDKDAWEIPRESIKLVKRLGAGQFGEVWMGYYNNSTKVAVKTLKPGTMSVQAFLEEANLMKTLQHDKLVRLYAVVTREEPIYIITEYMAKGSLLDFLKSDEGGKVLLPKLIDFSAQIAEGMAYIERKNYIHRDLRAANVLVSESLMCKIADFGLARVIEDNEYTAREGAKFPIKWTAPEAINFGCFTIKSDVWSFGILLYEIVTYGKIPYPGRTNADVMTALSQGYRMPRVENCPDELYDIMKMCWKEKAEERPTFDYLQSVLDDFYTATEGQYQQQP

[4] = target: Tyrosine-protein kinase Lck (Homo sapiens, UniProt P06239); assay: Inhibition of Lck
Sequence of Tyrosine-protein kinase Lck (P06239 whole entry): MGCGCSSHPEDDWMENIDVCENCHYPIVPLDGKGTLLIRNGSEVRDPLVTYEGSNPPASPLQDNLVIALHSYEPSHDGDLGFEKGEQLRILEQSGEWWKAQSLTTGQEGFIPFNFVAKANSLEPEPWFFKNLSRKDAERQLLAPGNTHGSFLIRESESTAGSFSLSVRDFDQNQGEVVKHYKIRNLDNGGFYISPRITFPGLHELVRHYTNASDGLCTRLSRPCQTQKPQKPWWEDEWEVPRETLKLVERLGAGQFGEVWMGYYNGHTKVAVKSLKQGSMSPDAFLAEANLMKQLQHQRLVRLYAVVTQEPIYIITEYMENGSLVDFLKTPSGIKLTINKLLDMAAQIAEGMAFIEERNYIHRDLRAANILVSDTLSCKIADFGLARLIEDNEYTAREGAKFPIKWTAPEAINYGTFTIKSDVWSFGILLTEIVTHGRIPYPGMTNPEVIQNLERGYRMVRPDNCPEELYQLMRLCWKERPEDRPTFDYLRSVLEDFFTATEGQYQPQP

[5] = target: Receptor tyrosine-protein kinase erbB-4 (Homo sapiens, UniProt Q15303); assay: Inhibition of ErbB4
Sequence of Receptor tyrosine-protein kinase erbB-4 (Q15303 whole entry): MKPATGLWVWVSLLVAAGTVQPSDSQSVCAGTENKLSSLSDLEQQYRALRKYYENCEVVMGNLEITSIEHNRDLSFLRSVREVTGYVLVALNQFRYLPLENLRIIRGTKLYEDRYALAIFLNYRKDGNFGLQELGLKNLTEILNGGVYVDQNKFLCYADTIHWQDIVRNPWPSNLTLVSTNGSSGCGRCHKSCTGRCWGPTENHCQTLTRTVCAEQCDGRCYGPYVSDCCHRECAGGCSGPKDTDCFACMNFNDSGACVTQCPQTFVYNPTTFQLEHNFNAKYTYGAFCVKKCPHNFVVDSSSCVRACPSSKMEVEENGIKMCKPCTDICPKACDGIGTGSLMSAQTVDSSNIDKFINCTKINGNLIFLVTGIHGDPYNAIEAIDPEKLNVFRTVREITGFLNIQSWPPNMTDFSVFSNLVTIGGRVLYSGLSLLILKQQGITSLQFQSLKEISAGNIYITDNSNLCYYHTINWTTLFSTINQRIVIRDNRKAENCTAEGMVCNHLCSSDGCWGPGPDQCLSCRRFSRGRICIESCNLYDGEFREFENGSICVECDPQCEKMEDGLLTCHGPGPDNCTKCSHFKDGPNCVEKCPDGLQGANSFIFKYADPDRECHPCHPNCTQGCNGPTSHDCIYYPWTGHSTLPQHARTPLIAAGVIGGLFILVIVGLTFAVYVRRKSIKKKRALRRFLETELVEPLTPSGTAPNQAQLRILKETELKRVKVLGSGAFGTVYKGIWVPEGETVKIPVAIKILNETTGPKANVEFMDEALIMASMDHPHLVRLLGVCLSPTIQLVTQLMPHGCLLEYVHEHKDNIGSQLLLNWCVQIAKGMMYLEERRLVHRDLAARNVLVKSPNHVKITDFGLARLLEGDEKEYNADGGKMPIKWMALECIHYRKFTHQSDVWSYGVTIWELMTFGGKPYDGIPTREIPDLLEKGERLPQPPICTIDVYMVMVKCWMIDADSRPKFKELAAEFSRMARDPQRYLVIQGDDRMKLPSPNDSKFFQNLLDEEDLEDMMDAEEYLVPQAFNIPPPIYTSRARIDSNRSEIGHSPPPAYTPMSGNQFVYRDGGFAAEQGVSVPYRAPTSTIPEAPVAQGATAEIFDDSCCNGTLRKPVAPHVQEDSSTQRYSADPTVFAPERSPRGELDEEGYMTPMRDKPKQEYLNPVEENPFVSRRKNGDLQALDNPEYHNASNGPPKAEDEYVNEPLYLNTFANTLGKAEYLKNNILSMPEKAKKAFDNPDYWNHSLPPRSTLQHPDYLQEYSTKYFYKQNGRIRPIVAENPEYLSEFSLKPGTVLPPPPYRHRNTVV

TGF-beta receptor type-1 = target: T2, TGF-beta receptor type-1 (Homo sapiens, UniProt P36897); assay: Inhibition of ALK5
T2 sequence (P36897 whole entry): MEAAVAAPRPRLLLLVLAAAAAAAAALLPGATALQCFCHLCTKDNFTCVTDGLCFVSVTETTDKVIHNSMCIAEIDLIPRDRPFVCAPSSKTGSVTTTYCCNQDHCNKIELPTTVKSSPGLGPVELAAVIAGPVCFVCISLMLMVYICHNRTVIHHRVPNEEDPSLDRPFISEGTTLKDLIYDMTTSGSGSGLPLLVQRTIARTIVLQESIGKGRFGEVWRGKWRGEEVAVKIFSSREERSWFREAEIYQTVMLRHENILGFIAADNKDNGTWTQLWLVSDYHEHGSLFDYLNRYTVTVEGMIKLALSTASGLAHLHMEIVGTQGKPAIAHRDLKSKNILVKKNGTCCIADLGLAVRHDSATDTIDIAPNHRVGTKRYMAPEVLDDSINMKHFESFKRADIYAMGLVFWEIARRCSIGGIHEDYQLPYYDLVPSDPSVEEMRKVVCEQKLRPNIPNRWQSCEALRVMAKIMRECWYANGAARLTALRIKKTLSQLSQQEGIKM

[6] = target: Tyrosine-protein kinase BTK (Homo sapiens, UniProt Q06187); assay: Inhibition of Btk
Sequence of Tyrosine-protein kinase BTK (Q06187 whole entry): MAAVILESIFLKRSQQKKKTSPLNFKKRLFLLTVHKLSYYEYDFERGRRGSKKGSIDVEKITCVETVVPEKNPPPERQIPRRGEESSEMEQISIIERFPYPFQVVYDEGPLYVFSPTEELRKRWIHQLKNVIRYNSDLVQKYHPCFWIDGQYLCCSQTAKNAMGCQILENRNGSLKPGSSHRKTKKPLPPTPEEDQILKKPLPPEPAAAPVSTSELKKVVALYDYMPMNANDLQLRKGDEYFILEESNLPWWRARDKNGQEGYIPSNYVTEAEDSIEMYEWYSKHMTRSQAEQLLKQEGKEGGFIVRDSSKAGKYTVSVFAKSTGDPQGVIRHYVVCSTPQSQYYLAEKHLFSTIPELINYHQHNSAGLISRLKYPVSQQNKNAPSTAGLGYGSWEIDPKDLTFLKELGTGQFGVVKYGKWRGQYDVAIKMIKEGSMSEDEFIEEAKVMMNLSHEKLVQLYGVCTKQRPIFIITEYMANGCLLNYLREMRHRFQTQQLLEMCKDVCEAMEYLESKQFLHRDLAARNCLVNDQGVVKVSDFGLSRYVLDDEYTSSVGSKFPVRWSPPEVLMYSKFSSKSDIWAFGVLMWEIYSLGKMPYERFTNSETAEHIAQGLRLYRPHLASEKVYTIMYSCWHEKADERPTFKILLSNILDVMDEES

Activin receptor type-2B = Activin receptor type-2B (Homo sapiens, UniProt Q13705); assay: Inhibition of ACTR-2B
Sequence of Activin receptor type-2B (Q13705 whole entry): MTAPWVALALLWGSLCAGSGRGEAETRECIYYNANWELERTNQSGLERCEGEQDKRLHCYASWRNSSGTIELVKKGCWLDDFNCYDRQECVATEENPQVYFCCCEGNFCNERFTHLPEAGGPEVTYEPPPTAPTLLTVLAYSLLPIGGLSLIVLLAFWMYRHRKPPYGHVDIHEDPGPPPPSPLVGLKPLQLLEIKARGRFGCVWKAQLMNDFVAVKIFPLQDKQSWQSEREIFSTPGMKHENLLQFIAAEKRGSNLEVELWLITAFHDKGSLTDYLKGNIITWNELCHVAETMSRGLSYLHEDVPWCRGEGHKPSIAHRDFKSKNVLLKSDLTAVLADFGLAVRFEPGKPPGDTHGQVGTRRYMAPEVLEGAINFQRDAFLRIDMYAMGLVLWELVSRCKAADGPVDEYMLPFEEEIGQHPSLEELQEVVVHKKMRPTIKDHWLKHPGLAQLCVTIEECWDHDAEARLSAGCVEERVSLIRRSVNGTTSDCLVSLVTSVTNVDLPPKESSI

HFF = assay: Antiproliferative activity against HFF after 3 days by CellTiter-Glo assay; format: cell-based; details: Homo sapiens, 72 h

T1 sequence (P15056 2-766 V600E limits assumed): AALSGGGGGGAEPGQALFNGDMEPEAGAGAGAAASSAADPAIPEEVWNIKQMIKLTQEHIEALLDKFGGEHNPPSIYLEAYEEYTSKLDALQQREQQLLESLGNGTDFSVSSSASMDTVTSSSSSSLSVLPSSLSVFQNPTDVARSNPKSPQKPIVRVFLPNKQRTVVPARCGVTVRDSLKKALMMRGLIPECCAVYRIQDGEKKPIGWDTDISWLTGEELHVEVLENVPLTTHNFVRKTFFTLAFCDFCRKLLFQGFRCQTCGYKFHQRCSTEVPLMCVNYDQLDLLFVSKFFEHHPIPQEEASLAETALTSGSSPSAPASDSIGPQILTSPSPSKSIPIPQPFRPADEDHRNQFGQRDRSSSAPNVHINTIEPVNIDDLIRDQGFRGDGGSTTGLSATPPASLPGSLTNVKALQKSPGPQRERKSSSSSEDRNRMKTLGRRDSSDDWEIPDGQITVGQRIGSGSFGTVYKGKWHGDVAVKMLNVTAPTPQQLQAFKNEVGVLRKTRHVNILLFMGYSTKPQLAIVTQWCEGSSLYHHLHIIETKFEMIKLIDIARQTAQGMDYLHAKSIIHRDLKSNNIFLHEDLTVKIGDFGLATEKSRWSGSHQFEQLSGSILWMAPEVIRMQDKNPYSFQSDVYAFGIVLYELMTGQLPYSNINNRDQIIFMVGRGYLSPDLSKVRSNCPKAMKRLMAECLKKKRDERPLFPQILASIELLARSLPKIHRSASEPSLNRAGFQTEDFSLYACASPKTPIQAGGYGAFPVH

| Compound | EC50 [1] | IC50 [2] | EC50 (SK-MEL-28; Homo sapiens, SK-MEL-28, 72 h) | further results |
| --- | --- | --- | --- | --- |
| CN1CCc2ccc(Nc3nccc(-c4c(-c5cccc(C(=O)Nc6c(F)cccc6F)c5)nc5ccccn45)n3)cc2C1 | > 2200 nM | 12 nM | – | – |
| CN1CCc2ccc(Nc3nccc(-c4c(-c5cccc(NC(=O)Nc6c(F)cccc6F)c5)nc5ccccn45)n3)cc2C1 | > 20000 nM | 5 nM | 6340 nM | – |
| CN1CCc2ccc(Nc3nccc(-c4c(-c5cccc(NC(=O)c6c(F)cccc6F)c5)nc5ccccn45)n3)cc2C1 | > 10000 nM | 9 nM | 5320 nM | – |
| CN1CCc2ccc(Nc3nccc(-c4c(-c5cccc(NS(=O)(=O)c6ccccc6)c5)nc5ccccn45)n3)cc2C1 | 99 nM | 132 nM | 1110 nM | – |
| CC(C)c1nc(-c2cccc(NC(=O)c3c(F)cccc3F)c2)c(-c2ccnc(Nc3ccc4c(c3)CN(C)CC4)n2)s1 | 580 nM | 4 nM | 2750 nM | – |
| CC(C)c1nc(-c2cccc(NS(=O)(=O)c3ccccc3)c2)c(-c2ccnc(Nc3ccc4c(c3)CN(C)CC4)n2)s1 | 52 nM | 12 nM | 287 nM | – |
| CCc1nc(-c2cccc(N(C)S(=O)(=O)c3ccccc3)c2)c(-c2ccnc(Nc3ccc(N4CCN(C(C)=O)CC4)nc3)n2)s1 | 4730 nM | 1970 nM | 8620 nM | – |
| CCc1nc(-c2cccc(CS(=O)(=O)c3ccccc3)c2)c(-c2ccnc(Nc3ccc(N4CCN(C(C)=O)CC4)nc3)n2)s1 | > 20000 nM | 1360 nM | 11100 nM | – |
| CC(C)c1nc(-c2ccc(F)c(NS(=O)(=O)c3c(F)cccc3F)c2)c(-c2ccnc(Nc3ccc(N4CCOCC4)nc3)n2)s1 [listing 2 of 2 here] | – | – | 52 nM | EC50 (HFF): 15600 nM |

Continued, in another order:

| EC50 [1] | IC50 [2] | EC50 (SK-MEL-28; Homo sapiens, SK-MEL-28, 72 h) | Compound | further results |
| --- | --- | --- | --- | --- |
| 7 nM | 3.6 nM | 24 nM | CC(=O)N1CCN(c2ccc(Nc3nccc(-c4sc(C(C)C)nc4-c4cccc(NS(=O)(=O)c5ccccc5)c4)n3)cn2)CC1 | – |
| 4 nM | 0.6 nM | 4 nM | CC(=O)N1CCN(c2ccc(Nc3nccc(-c4sc(C(C)C)nc4-c4cccc(NS(=O)(=O)c5ccccc5F)c4)n3)cn2)CC1 | – |
| 10 nM | 0.8 nM | 8 nM | CC(=O)N1CCN(c2ccc(Nc3nccc(-c4sc(C(C)C)nc4-c4cccc(NS(=O)(=O)c5cccc(F)c5)c4)n3)cn2)CC1 | – |
| 9 nM | 9.5 nM | 69 nM | CC(=O)N1CCN(c2ccc(Nc3nccc(-c4sc(C(C)C)nc4-c4cccc(NS(=O)(=O)c5ccc(F)cc5)c4)n3)cn2)CC1 | – |
| 21 nM | 34 nM | 85 nM | CC(=O)N1CCN(c2ccc(Nc3nccc(-c4sc(C(C)C)nc4-c4cccc(NS(=O)(=O)c5cccc(Cl)c5)c4)n3)cn2)CC1 | – |
| 8 nM | 0.6 nM | 8 nM | CC(=O)N1CCN(c2ccc(Nc3nccc(-c4sc(C(C)C)nc4-c4cccc(NS(=O)(=O)c5cc(F)ccc5F)c4)n3)cn2)CC1 | – |
| 10 nM | 1.3 nM | 12 nM | CC(=O)N1CCN(c2ccc(Nc3nccc(-c4sc(C(C)C)nc4-c4cccc(NS(=O)(=O)c5c(F)cccc5F)c4)n3)cn2)CC1 | – |
| 7 nM | 1.2 nM | 6 nM | CC(C)c1nc(-c2cccc(NS(=O)(=O)c3c(F)cccc3F)c2)c(-c2ccnc(Nc3ccc(N4CCOCC4)nc3)n2)s1 | – |
| 11 nM | 0.5 nM | 8 nM | CC(C)c1nc(-c2cccc(NS(=O)(=O)c3c(F)cccc3F)c2F)c(-c2ccnc(Nc3ccc(N4CCOCC4)nc3)n2)s1 | – |
| 24 nM | 0.9 nM | 14 nM | CC(C)c1nc(-c2cc(F)cc(NS(=O)(=O)c3c(F)cccc3F)c2)c(-c2ccnc(Nc3ccc(N4CCOCC4)nc3)n2)s1 | – |
| 23 nM | 3.8 nM | – | CC(C)c1nc(-c2ccc(F)c(NS(=O)(=O)c3c(F)cccc3F)c2)c(-c2ccnc(Nc3ccc(N4CCOCC4)nc3)n2)s1 [listing 1 of 2 here] | IC50 [3]: 10 nM; IC50 [4]: 10 nM; IC50 [5]: 10 nM; IC50 (TGF-beta receptor type-1): 10 nM; IC50 [6]: 10 nM; IC50 (Activin receptor type-2B): 10 nM; EC50 (SK-MEL-28; sk-mel-28): 47 nM |
